Experimental data as given in ChEMBL document CHEMBL4732114, “Design and structural optimization of novel 2H-benzo[h]chromene derivatives that target AcrB and reverse bacterial multidrug resistance” (Eur J Med Chem, 2021).

Legend:
[1] = target: T1, Multidrug efflux pump subunit AcrB (Escherichia coli (strain K12)) (UniProt P31224); test: Inhibition of AcrB in multidrug-resistant Escherichia coli BW25113 assessed as potentiation of erythromycin-induced antibacterial activity by measuring fold change in erythromycin MIC at 128 ug/ml by checkerboard titration method relative to erythromycin MIC; settings: dose 128.0 µg/ml
T1 sequence (whole entry): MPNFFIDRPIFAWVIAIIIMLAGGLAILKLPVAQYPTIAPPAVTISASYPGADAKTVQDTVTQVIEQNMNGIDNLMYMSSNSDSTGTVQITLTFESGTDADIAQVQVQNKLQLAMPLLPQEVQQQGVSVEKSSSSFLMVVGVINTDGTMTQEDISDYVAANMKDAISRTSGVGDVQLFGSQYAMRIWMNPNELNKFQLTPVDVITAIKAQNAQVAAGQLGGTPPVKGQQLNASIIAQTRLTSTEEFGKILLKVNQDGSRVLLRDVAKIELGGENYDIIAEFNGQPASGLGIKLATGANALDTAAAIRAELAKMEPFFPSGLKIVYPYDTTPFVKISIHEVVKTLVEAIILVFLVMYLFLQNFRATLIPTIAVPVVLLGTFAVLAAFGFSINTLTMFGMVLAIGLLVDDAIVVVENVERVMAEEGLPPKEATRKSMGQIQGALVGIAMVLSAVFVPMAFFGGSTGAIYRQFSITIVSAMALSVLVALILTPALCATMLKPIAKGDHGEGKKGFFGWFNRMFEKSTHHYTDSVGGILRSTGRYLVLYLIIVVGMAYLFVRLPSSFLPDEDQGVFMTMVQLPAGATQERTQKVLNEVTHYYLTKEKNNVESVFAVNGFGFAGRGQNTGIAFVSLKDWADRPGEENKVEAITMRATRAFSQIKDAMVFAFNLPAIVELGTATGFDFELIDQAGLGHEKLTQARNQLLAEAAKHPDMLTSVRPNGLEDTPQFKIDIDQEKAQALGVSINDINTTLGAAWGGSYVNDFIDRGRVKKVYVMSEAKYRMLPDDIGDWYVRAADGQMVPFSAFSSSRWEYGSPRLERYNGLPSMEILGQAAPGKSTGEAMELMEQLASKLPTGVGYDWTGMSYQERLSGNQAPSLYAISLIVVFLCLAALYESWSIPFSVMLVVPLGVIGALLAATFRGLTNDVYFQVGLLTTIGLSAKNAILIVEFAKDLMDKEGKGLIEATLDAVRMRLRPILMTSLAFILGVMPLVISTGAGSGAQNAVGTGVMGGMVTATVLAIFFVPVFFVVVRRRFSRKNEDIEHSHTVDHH

[2] = target: T1, Multidrug efflux pump subunit AcrB (Escherichia coli (strain K12)); test: Inhibition of AcrB in multidrug-resistant Escherichia coli BW25113 assessed as potentiation of tetraphenylphosphonium-induced antibacterial activity by measuring fold change in tetraphenylphosphonium MIC at 64 ug/ml by checkerboard titration method relative to tetraphenylphosphonium MIC; settings: dose 64.0 µg/ml
Cell membrane = test: Induction of outer membrane permeabilization in wild type Escherichia coli BW25113 assessed as increase in nitrocefin hydrolysis at 8 ug/ml in presence of CCCP by spectroscopic analysis; settings: dose 8 µg/ml
Procedure, shortened: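 Intact E. coli were treated with 10 μM CCCP to block nitrocefin efflux, then given compound, nothing, or polymyxin B as permeabilizer control. Nitrocefin was added, and hydrolysis by periplasmic β-lactamase was followed as the rise in absorbance at 490 nm. Duplicate experiments were run on different days.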

Compound `Cc1ccc(COc2cccc3c4c(c(-c5nnco5)cc23)CCC(C)(C)O4)cc1` has a fold change (FC) [1] of less than 16.
Compound `CC1(C)CC(=O)c2ccc(OCC(=O)Nc3ccc(C#N)c(C(F)(F)F)c3)cc2O1` has a fold change (FC) [2] of 4.
In the case of `CC1CN(C(=O)c2cc3c(OCc4c(Cl)cccc4Cl)cccc3c3c2CCC(C)(C)O3)CC(C)O1` (stereo not drawn), the Activity (Cell membrane) is reported as “Not Active”.
